Laboratory results as given in ChEMBL document CHEMBL1152928, “Ingol and ingenol diterpenes from the aerial parts of Euphorbia royleana and their antiangiogenic activities” (J Nat Prod, 2009).

Experiments:
[1] = Antiangiogenic activity in zebrafish embryo assessed as inhibition of intersegmental vessel growth at 5 ug/mL after 24 hours by alkaline phosphatase staining relative to PTK787; type: functional, Danio rerio
[2] = Antiangiogenic activity in zebrafish embryo assessed as inhibition of intersegmental vessels growth after 24 hours by alkaline phosphatase staining; type: functional, tissue-based, Danio rerio
How it was run: (§1)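 Embryos at 24 hpf randomly distributed into wells and exposed 24 h. Intersegmental vessels visualized by GFP labeling plus endogenous alkaline phosphatase staining. Activity derived from inhibition ratio of angiogenesis versus 0.1% DMSO vehicle control. PTK787 positive control.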

[3] = Antiangiogenic activity in zebrafish embryo assessed as inhibition of intersegmental vessel growth at 3 ug/mL after 24 hours by alkaline phosphatase staining relative to control; type: functional, Danio rerio; how it was run: as §1
[4] = Antiangiogenic activity in zebrafish embryo assessed as inhibition of intersegmental vessel growth at 10 ug/mL after 24 hours by alkaline phosphatase staining relative to control; type: functional, Danio rerio; how it was run: as §1
[5] = Antiangiogenic activity in zebrafish embryo assessed as inhibition of intersegmental vessel growth at 1 ug/mL after 24 hours by alkaline phosphatase staining relative to control; type: functional, Danio rerio; how it was run: as §1
[6] = Antiangiogenic activity in zebrafish embryo assessed as inhibition of intersegmental vessel growth at 0.1 ug/mL after 24 hours by alkaline phosphatase staining relative to control; type: functional, Danio rerio; how it was run: as §1

| IC50 [2] [µg/mL] | Structure (SMILES) | inhibition (INH) [1] [%] | inhibition (INH) [3] [%] | inhibition (INH) [4] [%] | inhibition (INH) [5] [%] | inhibition (INH) [6] [%] |
| --- | --- | --- | --- | --- | --- | --- |
| > 5 | CC(=O)O[C@H]1[C@H]2[C@@H]([C@H](OC(C)=O)[C@@H](C)C(=O)[C@@]34C[C@H](C)[C@H](OC(C)=O)[C@]3(/C=C(\C)[C@H]1OC(=O)c1ccccc1)O4)C2(C)C |  |  |  |  |  |
| > 5 | C/C=C(\C)C(=O)O[C@H]1[C@H]2[C@@H]([C@H](OC(C)=O)[C@@H](C)C(=O)[C@@]34C[C@H](C)[C@H](OC(=O)/C(C)=C/C)[C@]3(/C=C(\C)[C@H]1OC(=O)c1ccccc1)O4)C2(C)C | 1.1 | 4.7 | 12.2 |  |  |
| > 5 | C/C=C(\C)C(=O)O[C@H]1[C@H]2[C@@H]([C@H](OC(C)=O)[C@@H](C)C(=O)[C@@]34C[C@@H](C)[C@H](OC(=O)c5ccccc5)[C@]3(/C=C(\C)[C@H]1O)O4)C2(C)C |  | 1.1 | 0 | 5.4 |  |
| > 5 | C/C=C(\C)C(=O)O[C@H]1[C@H]2[C@@H]([C@H](OC(C)=O)[C@@H](C)C(=O)[C@@]34C[C@H](C)[C@H](OC(=O)c5ccccc5)[C@]3(/C=C(\C)[C@H]1O)O4)C2(C)C | 0 | 5.4 | 3.2 |  |  |
| > 5 | C/C=C(\C)C(=O)O[C@H]1[C@@H](C)C[C@@]23O[C@@]12/C=C(\C)[C@@H](O)[C@@H](OC(=O)c1ccccc1)[C@H]1[C@@H]([C@H](OC(C)=O)[C@@H](C)C3=O)C1(C)C |  | 3.6 | 4.7 | 4.7 |  |

Continued, compound first:

| Structure (SMILES) | IC50 [2] [µg/mL] | inhibition (INH) [1] [%] | inhibition (INH) [3] [%] | inhibition (INH) [4] [%] | inhibition (INH) [5] [%] | inhibition (INH) [6] [%] |
| --- | --- | --- | --- | --- | --- | --- |
| C/C=C(\C)C(=O)O[C@@H]1/C(C)=C/[C@@]23O[C@@]2(C[C@H](C)[C@@H]3OC(=O)/C(C)=C/C)C(=O)[C@H](C)[C@@H](OC(C)=O)[C@@H]2[C@H]([C@@H]1OC(C)=O)C2(C)C | > 5 | 5.8 | 5.8 | 5 |  |  |
| CC(=O)O[C@H]1[C@@H]2[C@H]([C@H](OC(=O)c3ccccc3)[C@H](O)/C(C)=C/[C@@]34O[C@@]3(C[C@@H](C)[C@@H]4OC(=O)c3ccccc3)C(=O)[C@@H]1C)C2(C)C | > 5 |  | 1.8 | 3.6 | 1.1 |  |
| CC(=O)O[C@H]1[C@H]2[C@@H]([C@H](OC(C)=O)[C@@H](C)C(=O)[C@@]34C[C@H](C)[C@H](OC(=O)c5ccccc5)[C@]3(/C=C(\C)[C@H]1OC(=O)c1ccccc1)O4)C2(C)C | > 5 |  | 1.8 | 1.8 | 1.8 |  |
| CC(=O)O[C@H]1[C@@H]2[C@H]([C@H](OC(=O)c3ccccc3)[C@H](O)/C(C)=C/[C@@]34O[C@@]3(C[C@H](C)[C@@H]4OC(=O)c3ccccc3)C(=O)[C@@H]1C)C2(C)C | > 5 |  | 2.1 | 0 | 0 |  |
| C/C=C(\C)C(=O)O[C@H]1[C@H]2[C@@H]([C@H](OC(C)=O)[C@@H](C)C(=O)[C@@]34C[C@H](C)[C@H](OC(=O)/C(C)=C/C)[C@]3(/C=C(\C)[C@H]1O)O4)C2(C)C | > 5 |  | 3.6 | 4.7 | 2.9 |  |
| Clc1ccc(Nc2nnc(Cc3ccncc3)c3ccccc23)cc1.O=C(O)CCC(=O)O | 0.15 |  |  | 100 | 95.5 | 34.6 |
